Assay results from publication PMC7083616 (Science Advances, 2020).

Legend:
[1] = molecular target: T1, ~55-kDa band (TrxR1) in A549 cell lysates (Homo sapiens, UniProt Q16881); test: DG-8 competition assay in A549 cell lysates; type: binding; conditions: compound 0.5 to 50 μM 30 min, then DG-8 5 μM 30 min
T1 sequence (Q16881 1-499 isoform Q16881-5): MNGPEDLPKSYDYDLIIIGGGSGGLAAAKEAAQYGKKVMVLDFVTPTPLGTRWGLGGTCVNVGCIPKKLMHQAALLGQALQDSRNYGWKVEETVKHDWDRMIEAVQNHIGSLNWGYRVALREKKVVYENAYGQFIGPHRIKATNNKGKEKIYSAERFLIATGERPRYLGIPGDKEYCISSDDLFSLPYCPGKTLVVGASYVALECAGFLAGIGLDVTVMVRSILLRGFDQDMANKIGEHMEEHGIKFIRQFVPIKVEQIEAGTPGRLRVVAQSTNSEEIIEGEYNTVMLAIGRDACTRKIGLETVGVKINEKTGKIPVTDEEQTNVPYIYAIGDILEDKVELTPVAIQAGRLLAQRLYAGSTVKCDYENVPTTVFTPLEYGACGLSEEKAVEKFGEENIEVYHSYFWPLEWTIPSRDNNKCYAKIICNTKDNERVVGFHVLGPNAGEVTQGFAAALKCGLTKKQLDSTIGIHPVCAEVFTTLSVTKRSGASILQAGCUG
Summary of the method: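 A549 lysate (30 μg) was preincubated with test compound (0.5 to 50 μM) for 30 min, then with the dansyl-tagged probe (5 μM) for 30 min. Samples in LDS buffer with 100 mM DTT were heated at 95°C for 5 min and run on 10% bis-tris gels. The ~55-kDa band was imaged by UV dansyl fluorescence.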

[2] = molecular target: T2, TrxR1 (Homo sapiens, UniProt Q16881); test: Cellular TrxR1 activity, Trx1-linked insulin end point assay; type: cell-based; conditions: FaDu cells, 1 μM, 3 hours
T2 sequence (Q16881 1-499 isoform Q16881-5): T1 sequence (Q16881 1-499 isoform Q16881-5)
Summary of the method: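 FaDu cells were seeded at 400,000 per well and treated 24 h later for 3 h at 37°C. Cells were lysed in modified RIPA buffer and protein measured by BCA. Lysate was incubated with 0.16 mM insulin, 0.33 mM NADPH and 16 μM Trx1 in TE buffer (pH 7.5) at 37°C for 0–90 min. Each time point was stopped with 7.2 M guanidine-HCl/2.5 mM DTNB and read at A412. Activity came from the A412 rise against a pure-enzyme standard curve; n = 3.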

[3] = molecular target: T2, TrxR1; test: Recombinant TrxR1 insulin reduction assay; type: biochemical; conditions: with NADPH, Trx1 used to reduce insulin
Summary of the method: (§1)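 Test compound was preincubated for 75 min with 10 nM TrxR1 or 10 nM TrxR2, plus BSA (0.1 mg/ml) and 250 μM NADPH. Then 25 μM Trx1 (TrxR1) or Trx2 (TrxR2) and 160 μM insulin were added. NADPH consumption was followed at A340 for 20 min.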

[4] = tested on: Nrf2; test: pTRAF reporter, Nrf2 transcriptional activity; type: cell-based, human; conditions: HEK293 cells, 1 μM, 24 hours
Summary of the method: (§2)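 HEK293 cells were seeded at 20,000 per well on collagen I-coated plates. The next day, they were transfected overnight with 50 ng of the pTRAF-Nrf2/HIF/NFκB vector using Turbofect. Cells were then exposed for 24 h to 1 μM test compound. Positive controls were auranofin (1 μM) for Nrf2 and TNF-α (20 ng/ml) for NFκB. After 30 min Hoechst (40 ng/ml), per-well reporter fluorescence was quantified by high-content imaging.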

[5] = tested on: NFκB; test: pTRAF reporter, NFκB transcriptional activity; type: cell-based, human; conditions: HEK293 cells, 1 μM, 24 hours
Summary of the method: as §2

[6] = tested on: STAT-driven luciferase expression; test: STAT-dependent luciferase in HEK293-shScramble and HEK293–shPrx1 + Prx2; type: cell-based, human; conditions: IL6 50 ng/ml + sIL6R 100 ng/ml
[7] = molecular target: TrxR2 (Homo sapiens, UniProt Q9NNW7); test: Recombinant TrxR2 insulin reduction assay; type: biochemical; conditions: with NADPH, Trx2 used to reduce insulin
TrxR2, sequence (Q9NNW7 37-524, species assumed): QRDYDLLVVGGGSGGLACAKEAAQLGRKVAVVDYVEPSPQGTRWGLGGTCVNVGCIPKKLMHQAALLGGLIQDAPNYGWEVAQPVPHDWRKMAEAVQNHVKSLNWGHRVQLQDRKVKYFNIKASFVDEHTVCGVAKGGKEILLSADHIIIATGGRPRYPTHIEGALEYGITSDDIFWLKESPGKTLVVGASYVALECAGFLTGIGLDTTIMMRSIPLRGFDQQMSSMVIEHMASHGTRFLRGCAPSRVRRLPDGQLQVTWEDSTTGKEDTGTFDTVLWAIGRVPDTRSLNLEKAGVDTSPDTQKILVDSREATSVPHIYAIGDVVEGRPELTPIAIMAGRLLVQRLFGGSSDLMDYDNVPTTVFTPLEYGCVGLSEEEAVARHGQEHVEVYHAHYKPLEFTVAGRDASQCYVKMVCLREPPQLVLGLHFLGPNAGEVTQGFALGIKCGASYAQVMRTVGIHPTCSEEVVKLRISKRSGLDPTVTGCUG
Summary of the method: as §1

| competition with DG-8 for binding to the ~55-kDa band [1] | inhibition of recombinant TrxR1 activity [3] | inhibition of cellular TrxR1 activity [2] | inhibition of recombinant TrxR2 activity [7] | Structure (SMILES) | effect on cellular TrxR1 activity [2] | Nrf2 activation [4] | NFκB activation [5] | luciferase inhibition in control versus Prx1 + Prx2 knockdown cells [6] |
| --- | --- | --- | --- | --- | --- | --- | --- | --- |
| could compete with DG-8 for binding | potently inhibited the activity of TrxR1 | approximately 40% | – | O=[N+]([O-])c1ccc2c(c1)S(=O)(=O)C=C2 [Stattic] | – | clearly triggered Nrf2 activation | little effect on NFκB activation | more potently inhibited luciferase expression in the control cells |
| potently outcompeted the probe | – | – | – | COc1ccc([N+](=O)[O-])c(S(=O)(=O)c2ccc(Cl)cc2)n1 [TRi-1] | – | – | – | more potently inhibited luciferase expression in the control cells |
| potently outcompeted the probe | potently inhibited the activity of TrxR1 | – | the only compound that inhibited TrxR2 | CC(=O)OC[C@H]1O[C@@H]([S-])[C@H](OC(C)=O)[C@@H](OC(C)=O)[C@@H]1OC(C)=O.CCP(CC)CC.[Au+] [auranofin] | – | – | – | – |

| Structure (SMILES) | competition with DG-8 for binding to the ~55-kDa band [1] | inhibition of recombinant TrxR1 activity [3] | inhibition of cellular TrxR1 activity [2] | inhibition of recombinant TrxR2 activity [7] | effect on cellular TrxR1 activity [2] | Nrf2 activation [4] | NFκB activation [5] | luciferase inhibition in control versus Prx1 + Prx2 knockdown cells [6] |
| --- | --- | --- | --- | --- | --- | --- | --- | --- |
| CN(CC(=O)N(Cc1ccc(C2CCCCC2)cc1)c1ccc(C(=O)O)c(O)c1)S(=O)(=O)c1c(F)c(F)c(F)c(F)c1F [BP1-102] | not able to compete with the probe | did not fully inhibit the enzymatic activity of TrxR1 | – | – | did not appreciably alter the TrxR1 activity | did not activate Nrf2 | – | – |
